Reference: ChEMBL document CHEMBL4138205, “Oxazole-Containing Diterpenoids from Cell Cultures of Salvia miltiorrhiza and Their Anti-HIV-1 Activities” (J Nat Prod, 2017)
The source made the active and inactive calls. The calls are words filed in the database; no cut-off is given here.

Key:
[1] = system: Human immunodeficiency virus 1; assay: Antiviral activity against wild-type VSV-G pseudotyped HIV1 infected in HEK293 cells at 10 uM pretreated for 15 mins followed by viral infection measured after 48 hrs by luciferase reporter gene assay relative to control; format: functional; settings: Human immunodeficiency virus 1, HEK293
Method in brief: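 Single-concentration screen: compound at final 10 μM added to HEK 293T cells 15 min before VSV-G/HIV-1 infection; cell lysate luciferase measured 48 h postinfection and infectivity expressed relative to equal-volume DMSO solvent control.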

[2] = system: Human immunodeficiency virus 1; assay: Antiviral activity against wild-type VSV-G pseudotyped HIV1 infected in HEK293 cells pretreated for 15 mins followed by viral infection measured after 48 hrs by luciferase reporter gene assay; format: functional, organism-based; settings: Human immunodeficiency virus 1, HEK293
[3] = target: T1, Protein Tat (Human immunodeficiency virus type 1 group M subtype B (isolate HXB2)(HIV-1)) (UniProt P04608); assay: Inhibition of HIV1 Tat-mediated LTR transcriptional activity expressed in HEK293 cells after 48 hrs by dual-luciferase reporter gene assay; format: cell-based; settings: Human immunodeficiency virus 1
T1 sequence (whole entry): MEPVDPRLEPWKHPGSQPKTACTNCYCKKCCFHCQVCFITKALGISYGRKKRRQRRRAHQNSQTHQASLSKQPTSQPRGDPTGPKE
Method in brief: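 HEK 293T cotransfected 4 h with 100 ng pLTR-Luc, 70 ng pcDNA3.1-Tat and 2 ng pSV40-Renilla, then cultured with compound; lysate luciferase activities read 48 h post-transfection by dual-luciferase assay; n = 2.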

[4] = system: Human immunodeficiency virus 1; assay: Antiviral activity against HIV1 infected in HEK293 cells assessed as inhibition of basal LTR transcription after 48 hrs by dual-luciferase reporter gene assay; format: functional, organism-based
Method in brief: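 HEK 293T cotransfected 4 h with 100 ng pLTR-Luc and 2 ng pSV40-Renilla (no Tat), then compound added; firefly and Renilla luciferase in lysates measured 48 h post-transfection by dual-luciferase assay; n = 2.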

[5] = system: Human immunodeficiency virus 1; assay: Antiviral activity against HIV1 NL4-3 infected in human MT2 cells measured after 72 hrs post infection by fluorAce beta-galactosidase reporter gene assay; format: functional, organism-based; settings: Human immunodeficiency virus 1, NL4-3, MT2, 72 h
Method in brief: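 MT-2 cells (RPMI 1640, 10% FBS) in 384-well format infected with HIV-1 NL4-3 carrying a β-galactosidase reporter at MOI 0.01; compounds added in DMSO; β-Gal expression read at 72 h postinfection by FluorAce β-Gal reporter assay; n = 2.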

HEK293 = assay: Effect on renilla luciferase expression in HEK293 cells up to 1 uM after 24 hrs by luciferase reporter gene assay; format: ADME, cell-based; settings: human, hek293, 24 h
Method in brief: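 A plasmid encoding Renilla luciferase (pSV40-Renilla) was transiently transfected into HEK 293T cells for 4 h. Cells were then cultured with the test compound at the indicated concentrations, and Renilla luciferase activity in cell lysates was measured 24 h post-transfection as a control for gene translation; n = 2.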

[6] = system: Human immunodeficiency virus 1; assay: Antiviral activity against HIV1 pNL4-3 infected in HEK293 cells assessed as reduction in viral transcription by measuring decrease in luciferase activity after 20 hrs by luciferase reporter gene assay; format: functional, organism-based
Method in brief: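 HEK 293T transiently transfected with pNL4-3.luc.R−E− for 4 h, then treated with compound (0.001−1 μM range; AZT, EFV, RAL 1 μM) for a further 20 h; luciferase activity then measured as read-out of viral gene expression; n = 2.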

[7] = system: Human immunodeficiency virus 1; assay: Antiviral activity against wild-type VSV-G pseudotyped HIV1 infected in HEK293 cells assessed as time of 50% failure at 0.1 uM measured at 48 hrs post infection by luciferase reporter gene assay; format: functional
Method in brief: (§1)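 Time-of-addition: HEK 293T infected with VSV-G/HIV-1, then compounds added at successive time points after infection (test compound final 0.1 μM; AZT, EFV, RAL final 1 μM); lysate luciferase read at 48 h postinfection; infectivity (%) versus untreated control.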

[8] = system: Human immunodeficiency virus 1; assay: Antiviral activity against VSV-G pseudotyped HIV1 infected in human MT2 cells pretreated for 15 mins followed by viral infection measured after 48 hrs by luciferase reporter gene assay; format: functional, organism-based; settings: Human immunodeficiency virus 1, MT2
Murine leukemia virus = assay: Antiviral activity against wild-type VSV-G pseudotyped MLV infected in HEK293 cells pretreated for 15 mins followed by viral infection measured after 48 hrs by luciferase reporter gene assay; format: functional, organism-based
[9] = system: Human immunodeficiency virus 1; assay: Antiviral activity against HIV1 pNL4-3 infected in HEK293 cells assessed as reduction in viral transcription by measuring decrease in luciferase activity at 1 uM after 20 hrs by luciferase reporter gene assay; format: functional, organism-based
Method in brief: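 HEK 293T cells transiently transfected with the pNL4-3.luc.R−E− HIV-1 reporter plasmid (luciferase gene) for 4 h. The test compound was then added at 0.001−1 μM final and incubated for an additional 20 h. Luciferase activity was read 24 h post-transfection as a measure of viral gene expression; n = 2.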

[10] = system: Human immunodeficiency virus 1; assay: Antiviral activity against wild-type VSV-G pseudotyped HIV1 infected in HEK293 cells assessed as time of 50% failure at 1 uM measured at 48 hrs post infection by luciferase reporter gene assay; format: functional; method in brief: as §1

Q: `Cc1nc2c(o1)c1c(C)coc1c1ccc3c(C)cccc3c12` was tested. Which inhibition at 10 µM [1] did it give?
A: 17.4%

Q: Which IC50 [2] does the source give for `Cc1cccc2c1ccc1c3c(c4ocnc4c12)[C@@H](C)CO3` here?
A: 30 nM

Q: What about the inhibition [3] of the same molecule?
A: Dose-dependent effect

Q: What about the inhibition [4] of the same molecule?
A: Dose-dependent effect

Q: What about the IC50 [5] of the same molecule?
A: 5400 nM

Q: What about the Activity (HEK293) of the same molecule?
A: Non-Toxic

Q: And the Activity [6]?
A: Dose-dependent effect

Q: And the inhibition at 10 µM [1]?
A: 76.7%

Q: What about the FT50 [7] of the same molecule?
A: <=20 hr

Q: What about the IC50 [8] of the same molecule?
A: 30 nM

Q: And the IC50 (Murine leukemia virus)?
A: 150 nM

Q: With `Cc1nc2c(o1)c1c(c3ccc4c(c32)CCCC4(C)C)OC[C@@H]1C` as the molecule, how does the inhibition at 10 µM [1] read?
A: 18.3%

Q: With `Cc1nnc(C(=O)NC(C)(C)c2nc(C(=O)NCc3ccc(F)cc3)c(O)c(=O)n2C)o1` [RALTEGRAVIR] as the molecule, how does the Activity [9] read?
A: inactive

Q: And the FT50 [10]?
A: 12 h

Q: For `Cc1cccc2c1ccc1c3c(c4oc(Cc5ccccc5)nc4c12)[C@@H](C)CO3`, which IC50 [2] is on record?
A: 1200 nM

Q: What about the inhibition at 10 µM [1] of the same molecule?
A: 62.1%

Q: With `Cc1cn([C@H]2C[C@H](N=[N+]=[N-])[C@@H](CO)O2)c(=O)[nH]c1=O` [ZIDOVUDINE] as the molecule, how does the Activity [9] read?
A: inactive

Q: What about the FT50 [10] of the same molecule?
A: 7.7 h

Q: With `O=C1Nc2ccc(Cl)cc2[C@@](C#CC2CC2)(C(F)(F)F)O1` [EFAVIRENZ] as the molecule, how does the Activity [9] read?
A: inactive

Q: What about the inhibition at 10 µM [1] of the same molecule?
A: 100%

Q: And the FT50 [10]?
A: 10.1 h

Q: What about the IC50 (Murine leukemia virus) of the same molecule?
A: > 10000 nM

Q: `C[C@H]1COc2c1c1ocnc1c1c3c(ccc21)C(C)(C)CCC3` was tested. Which inhibition at 10 µM [1] did it give?
A: 18.7%

Q: With `Cc1nc2c3c(c4ccc5c(c4c2o1)CCCC5(C)C)OC[C@@H]3C` as the molecule, how does the inhibition at 10 µM [1] read?
A: 11.2%

Q: How did the inhibition at 10 µM [1] turn out when `Cc1nc2c(o1)c1c(c3ccc4c(C)cccc4c32)OC[C@@H]1C` was run?
A: 2.82%
